Experiments:
[1] = test system: RBL-2H3 cells; assay: β-hexosaminidase; type: cell-based, rat; conditions: DNP-HSA-induced degranulation of RBL-2H3
Procedure, shortened: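 Rat basophilic leukaemia RBL-2H3 cells were seeded at 72 × 10^3 cells/well and sensitized overnight with anti-DNP-HSA IgE, then moved to DMEM containing 1 mg/mL BSA. Test compound, vehicle (0.1% DMSO) or cromolyn was preincubated 5 min at 37 °C, and degranulation was triggered with DNP (10 ng/mL). After 1 h, supernatant β-hexosaminidase was read at 405 nm with p-nitrophenyl-N-acetyl-β-D-glucosaminide substrate. Values are relative to DNP-HSA as 100%, analysed by one-way ANOVA/Bonferroni.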

[2] = test system: OVA-induced allergic lung inflammation; assay: OVA-induced allergic lung inflammation and remodeling; type: in vivo, Balb/c mice; conditions: mice, oral, equimolar doses equivalent to 5.5 mg/kg prednisone (compound 7 9.1 mg/kg); for number of peribronchiolar eosinophils / number of peribronchiolar mast cells: vs allergic mice; for peribronchiolar collagen density / peribronchiolar smooth muscle (α-actin): vs vehicle-treated allergic mice
Procedure, shortened: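 Male Balb/c mice, 4–5 weeks old (n = 5/group), sensitized with subcutaneous OVA on alum on days 1 and 11 plus intranasal OVA on day 11. Intranasal OVA challenges followed on two consecutive days weekly for six weeks; controls got saline. Oral dosing in 0.5% carboxymethyl cellulose (1 mL/kg) was given 30 min before each challenge, then daily for 4 weeks until euthanasia. Formalin-fixed lungs were scored for α-actin (immunohistochemistry) and collagen (Masson's trichrome); one-way ANOVA with Tukey test.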

[3] = Chemical stability in simulated gastric fluid; type: physicochemical; conditions: simulated gastric fluid (SGF) without pepsin, pH 1.2
Procedure, shortened: (§1)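 Test compound was taken from a 10 mM DMSO stock and diluted into PBS pH 7.4 or pepsin-free SGF pH 1.2 (0.5% DMSO final), in triplicate. Samples were incubated at 37 ± 0.5 °C for 24 h with sampling at intervals. Parent compound, glucocorticoid, H2S-donor moiety and succinate metabolite were quantified by C18 RP-HPLC (CH3CN/water 0.1% TFA gradient; UV 234/250/300 nm) against calibration standards. Results are % remaining, mean ± SD, n = 3.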

[4] = Chemical stability in saline phosphate buffer; type: physicochemical; conditions: phosphate buffered saline (PBS), pH 7.4
Procedure, shortened: as §1

[5] = Enzymatic stability in human serum; type: in vitro ADME
Procedure, shortened: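 Sterile-filtered human serum was spiked with test compound from a 10 mM DMSO stock (1% DMSO), in triplicate, at 37 °C. Aliquots taken at intervals up to 24 h were deproteinized with an equal volume of CH3CN containing 0.1% TFA. Samples were vortexed, sonicated 3 min, centrifuged 5 min at 2500 g, filtered, and analysed by C18 RP-HPLC against calibration standards. Half-life is reported as mean ± SD, n = 3.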

[6] = test system: BSMCs; assay: Intracellular H2S release; type: cell-based; conditions: WSP-1-preloaded BSMCs, 40 min
Procedure, shortened: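 Bronchial smooth muscle cells were grown at 37 °C in 5% CO2 with 1% pen/strep and seeded at 30 × 10^3 cells/well. Cells were loaded with the H2S-sensitive dye WSP-1, then exposed to test compound, vehicle, or diallyl disulfide as reference donor. Fluorescence was recorded spectrofluorometrically for 40 min and expressed as fluorescence index, mean ± SEM.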

[7] = test system: BSMCs; assay: Membrane hyperpolarizing effects on BSMCs; type: cell-based; conditions: reference NS1619 10 µM

remaining at 24 h, 50 µM [3] [%] | remaining at 24 h, 50 µM [4] [%] | half-life at 100 µM [5] [min] | SMILES | inhibition of mast cell degranulation (β-hexosaminidase release) ([1]; 100 and 300 µM) | number of peribronchiolar eosinophils [2] | number of peribronchiolar mast cells [2] | peribronchiolar collagen density [2] | peribronchiolar smooth muscle (α-actin) [2] | Intracellular H2S release, fluorescence index (FI) ([6]; 100 and 300 µM) | hyperpolarizing effect compared to NS1619 10 µM ([7]; 100 µM) | hyperpolarizing effect compared to NS1619 10 µM ([7]; 300 µM) | Intracellular H2S release, fluorescence index (FI) ([6]; 100 µM, vs vehicle) | Intracellular H2S release, fluorescence index (FI) ([6]; 300 µM) | inhibition of mast cell degranulation (β-hexosaminidase release) ([1]; 300 µM)
 |  |  | C[C@]12C=CC(=O)C=C1CC[C@@H]1[C@@H]2C(=O)C[C@@]2(C)[C@H]1CC[C@]2(O)C(=O)CO [Compound 2, prednisone, reference compound] | totally inactive | significantly reduced | significantly reduced | efficient in reducing | efficient in reducing |  |  |  |  |  | 
99 ± 1 | 99 ± 2 | 10 ± 1 | C[C@@H]1C[C@H]2[C@@H]3CCC4=CC(=O)C=C[C@]4(C)[C@@]3(F)[C@@H](O)C[C@]2(C)[C@@]1(O)C(=O)COC(=O)CCC(=O)Oc1ccc(-c2cc(=S)ss2)cc1 [Compound 6, 2-((8S,9R,10S,11S,13S,14S,16R,17R)-9-fluoro-11,17-dihydroxy-10,13,16-trimethyl-3-oxo-6,7,8,9,10,11,12,13,14,15,16,17-dodecahydro-3H-cyclopenta[a]phenanthren-17-yl)-2-oxoethyl (4-(3-thioxo-3H-1,2-dithiol-5-yl)phenyl) succinate] |  |  |  |  |  | did not cause any significant increase in fluorescence |  |  |  |  | 
99 ± 1 | 97 ± 1 | 15 ± 2 | C[C@]12C=CC(=O)C=C1CC[C@@H]1[C@@H]2C(=O)C[C@@]2(C)[C@H]1CC[C@]2(O)C(=O)COC(=O)CCC(=O)Oc1ccc(C(N)=S)cc1 [Compound 7, 4-carbamothioylphenyl (2-((8S,9S,10R,13S,14S,17R)-17-hydroxy-10,13-dimethyl-3,11-dioxo-6,7,8,9,10,11,12,13,14,15,16,17-dodecahydro-3H-cyclopenta[a]phenanthren-17-yl)-2-oxoethyl) succinate] | significant inhibitory effect on mast cell degranulation | significantly reduced | significantly reduced | significantly more efficient than the parent prednisone | significantly more efficient than the parent prednisone | significant increase in the intracellular level of H2S | about 240% | about 309% |  |  | 
99 ± 1 | 99 ± 2 | 9 ± 2 | C[C@]12C=CC(=O)C=C1CC[C@@H]1[C@@H]2C(=O)C[C@@]2(C)[C@H]1CC[C@]2(O)C(=O)COC(=O)CCC(=O)Oc1ccc(-c2cc(=S)ss2)cc1 [Compound 8, 2-((8S,9S,10R,13S,14S,17R)-17-hydroxy-10,13-dimethyl-3,11-dioxo-6,7,8,9,10,11,12,13,14,15,16,17-dodecahydro-3H-cyclopenta[a]phenanthren-17-yl)-2-oxoethyl (4-(3-thioxo-3H-1,2-dithiol-5-yl)phenyl) succinate] |  |  |  |  |  | did not cause any significant increase in fluorescence |  |  |  |  | 
 |  |  | C=CCSSCC=C [DADS, diallyl disulfide, reference compound] |  |  |  |  |  |  |  |  | significant FI increase |  | 
 |  |  | NC(=S)c1ccc(O)cc1 [TBZ, 4-hydroxy-thiobenzamide, reference compound] |  |  |  |  |  |  | 38% | 43% | slight increase of FI | massive increase in FI | significant inhibition of RBL-2H3 degranulation

Source: PMC8721254 (Journal of Advanced Research, 2021)
